Measurements as given in ChEMBL document CHEMBL1131202, “Alkyl esters of camptothecin and 9-nitrocamptothecin: synthesis, in vitro pharmacokinetics, toxicity, and antitumor activity” (1998).

Assays:
Assay type in all cases: functional
[1] = In vitro determination of lactone level in human plasma after administration of compound at 0 hour
Summary of the method: (§1)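 Drug (500 ng, in methanol) added to 1 mL of human or mouse plasma and incubated at 37 °C. 100-µL aliquots taken at 0.5–6 h. Analysis by C-8 HPLC (30% acetonitrile/water/0.1% acetic acid) with fluorescence at 347/418 nm. Percent lactone: lactone/total drug for the parent; drug at each time relative to t = 0 for the ester.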

[2] = In vitro determination of lactone level in human plasma after administration of compound at 1 hour; summary of the method: as §1
[3] = In vitro determination of lactone level in human plasma after administration of compound at 6 hour; summary of the method: as §1
[4] = system: Mus musculus; assay: In vitro determination of lactone level in mouse plasma after administration of compound at 0 hour; summary of the method: as §1
[5] = system: Mus musculus; assay: In vitro determination of lactone level in mouse plasma after administration of compound at 1 hour; summary of the method: as §1
[6] = system: Mus musculus; assay: In vitro determination of lactone level in mouse plasma after administration of compound at 6 hour; summary of the method: as §1
[7] = In vitro determination of lactone level in human plasma after administration of compound at 2 hour; summary of the method: as §1
[8] = In vitro determination of lactone level in human plasma after administration of compound at 4 hour; summary of the method: as §1
[9] = system: Mus musculus; assay: Change in the body weight of mice during the test time period after 34 days at a dose of 7 mg/kg
[10] = system: Mus musculus; assay: Change in the body weight of mice during the test time period after 21 days at a dose of 5 mg/kg
[11] = system: Mus musculus; assay: Change in the body weight of mice during the test time period after 21 days at a dose of 6 mg/kg
[12] = system: Mus musculus; assay: Change in the body weight of mice during the test time period after 21 days at a dose of 7 mg/kg
[13] = system: Mus musculus; assay: Change in the body weight of mice during the test time period after 21 days at a dose of 8 mg/kg
[14] = system: Mus musculus; assay: Change in the body weight of mice during the test time period after 27 days at a dose of 5 mg/kg
[15] = system: Mus musculus; assay: Change in the body weight of mice during the test time period after 27 days at a dose of 6 mg/kg
[16] = system: Mus musculus; assay: Change in the body weight of mice during the test time period after 27 days at a dose of 7 mg/kg
[17] = system: Mus musculus; assay: Change in the body weight of mice during the test time period after 27 days at a dose of 8 mg/kg
[18] = system: Mus musculus; assay: Change in the body weight of mice during the test time period after 34 days at a dose of 5 mg/kg
[19] = system: Mus musculus; assay: Change in the body weight of mice during the test time period after 34 days at a dose of 6 mg/kg
[20] = system: Mus musculus; assay: Change in the body weight of mice during the test time period after 34 days at a dose of 8 mg/kg
[21] = system: Mus musculus; assay: Change in the body weight of mice during the test time period after 41 days at a dose of 5 mg/kg
[22] = system: Mus musculus; assay: Change in the body weight of mice during the test time period after 41 days at a dose of 6 mg/kg
[23] = system: Mus musculus; assay: Change in the body weight of mice during the test time period after 41 days at a dose of 7 mg/kg
[24] = system: Mus musculus; assay: Change in the body weight of mice during the test time period after 41 days at a dose of 8 mg/kg
[25] = system: Mus musculus; assay: Change in the body weight of mice during the test time period after 48 days at a dose of 5 mg/kg
[26] = system: Mus musculus; assay: Change in the body weight of mice during the test time period after 48 days at a dose of 6 mg/kg
[27] = system: Mus musculus; assay: Change in the body weight of mice during the test time period after 48 days at a dose of 7 mg/kg
[28] = system: Mus musculus; assay: Change in the body weight of mice during the test time period after 48 days at a dose of 8 mg/kg
[29] = system: Mus musculus; assay: Change in the body weight of mice during the test time period after 56 days at a dose of 5 mg/kg
[30] = system: Mus musculus; assay: Change in the body weight of mice during the test time period after 56 days at a dose of 6 mg/kg
[31] = system: Mus musculus; assay: Change in the body weight of mice during the test time period after 56 days at a dose of 7 mg/kg
[32] = system: Mus musculus; assay: Change in the body weight of mice during the test time period after 56 days at a dose of 8 mg/kg
[33] = system: Mus musculus; assay: In vitro determination of lactone level in mouse plasma after administration of compound at 2 hour; summary of the method: as §1
[34] = system: Mus musculus; assay: In vitro determination of lactone level in mouse plasma after administration of compound at 4 hour; summary of the method: as §1
[35] = system: Mus musculus; assay: In vitro determination of tlactone level in mouse plasma after administration of compound at 0 hour
Summary of the method: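 Mouse plasma (1 mL) was spiked with 500 ng drug in methanol and incubated at 37 °C, with aliquots taken over time starting at t = 0 h. Percent lactone was derived by reverse-phase C-8 HPLC with fluorescence detection and peak-area integration. For parent camptothecins it was lactone/total drug; for esters it was drug at each time point/drug at t = 0 h.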

## CCC(=O)O[C@]1(CC)C(=O)OCc2c1cc1n(c2=O)Cc2cc3c([N+](=O)[O-])cccc3nc2-1
[1]
  Lactone: 100%
[2]
  Lactone: 93.7%
[3]
  Lactone: 64.4%
[4]
  Lactone: 100%
[5]
  Lactone: 97.7%
[6]
  Lactone: 84.3%

## CCC(=O)O[C@]1(CC)C(=O)OCc2c1cc1n(c2=O)Cc2cc3ccccc3nc2-1 [CAMPTOTHECIN-20-O-PROPIONATE]
[1]
  Lactone: 100%
[2]
  Lactone: 86%
[7]
  Lactone: 77%
[8]
  Lactone: 68%
[3]
  Lactone: 56%
[9]
  Body weight: 30.6 g
[10]
  Body weight: 33 g
[11]
  Body weight: 32.9 g
[12]
  Body weight: 30.8 g
[13]
  Body weight: 32.9 g
[14]
  Body weight: 33.7 g
[15]
  Body weight: 33.4 g
[16]
  Body weight: 31.7 g
[17]
  Body weight: 34.1 g
[18]
  Body weight: 34.4 g
[19]
  Body weight: 33.8 g
[20]
  Body weight: 34 g
[21]
  Body weight: 33.5 g
[22]
  Body weight: 33.5 g
[23]
  Body weight: 31.1 g
[24]
  Body weight: 33.4 g
[25]
  Body weight: 32.9 g
[26]
  Body weight: 34 g
[27]
  Body weight: 31.6 g
[28]
  Body weight: 33.9 g
[29]
  Body weight: 33.2 g
[30]
  Body weight: 32.2 g
[31]
  Body weight: 31.5 g
[32]
  Body weight: 33.2 g
[4]
  Lactone: 100%
[5]
  Lactone: 97.5%
[6]
  Lactone: 85%

## CC[C@@]1(O)C(=O)OCc2c1cc1n(c2=O)Cc2cc3ccccc3nc2-1 [CAMPTOTHECIN]
[1]
  Lactone: 100%
[2]
  Lactone: 12%
[7]
  Lactone: 0.5%
[8]
  Lactone: 0%
[3]
  Lactone: 0%
[5]
  Lactone: 42%
[33]
  Lactone: 35%
[34]
  Lactone: 18%
[6]
  Lactone: 18%
[35]
  Lactone: 100%

## CC[C@@]1(O)C(=O)OCc2c1cc1n(c2=O)Cc2cc3c([N+](=O)[O-])cccc3nc2-1 [RUBITECAN]
[1]
  Lactone: 100%
[2]
  Lactone: 7%
[3]
  Lactone: 0%
[4]
  Lactone: 100%
[5]
  Lactone: 30%
